The list is not random: actives were taken first. Their share in the collection is about 1.9%.
NS3 helicase inh = inhibitors of HCV NS3 helicase, primary screen, biochemical, Cy5 molecular beacon fluorescence. actives 0.56% (n = 290,000). inhibition, % at 10.9 µM. Hepatitis C virus NS3 helicase. NS3 helicase DNA unwinding;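 active = inhibition above the mean of all tested compounds plus 3 SD, set per campaign, cut at about 35% in these data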;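 also: 0% = DMSO wells and 100% = thioflavine S control wells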
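Material: hepatitis C virus NS3 helicase domain fragment enzyme; measured by: Cy5 fluorescence, 0 and 60 min reads; control set: DMSO and thioflavine S; incubation: 60 min unwinding reaction at 25 °C after ATP addition; read-out basis: % inhibition from 60/0 min fluorescence ratio, DMSO 0%, thioflavine S 100%; repeats: singlicate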
DNA FID counter = compounds displacing fluorescent DNA intercalator, primary screen, artefact control for HCV NS3 helicase inhibitor project, biochemical, FID fluorescence; actives 0.17% (n = 290,000); inhibition, % at 7.9 µM; AID 1845, 2009; DNA fluorescent intercalator displacement; in the data active = inhibition above about 37%;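 also: 0% = vehicle and 100% = reference compound; higher means more ethidium bromide displaced from hairpin DNA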
IMP-1 inhibitor = IMP-1 metallo-beta-lactamase inhibitors, primary screen, biochemical, epi-absorbance readout, Pseudomonas aeruginosa enzyme; purified IMP-1, nitrocefin hydrolysis, epi-absorbance fluorescence; actives 0.45% (n = 290,000); AID 1556, 2009; inhibition, % at 5.6 µM; metallo-beta-lactamase IMP-1 (Pseudomonas aeruginosa);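 active = inhibition above the mean plus 3 SD of all compounds in the same screening run, cut at about 4.5% in these data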;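 also: 0% = IMP-1 with DMSO and 100% = DMSO wells lacking enzyme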
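System: purified IMP-1; amount: IMP-1 0.2 nM before substrate addition; compound: single dose, 5.6 µM; times: 25 °C, 15 min preincubation, 25 min reaction; signal: Epi-absorbance via hydrolysed-nitrocefin quenching of white-plate fluorescence, 480/530 nm, EDTA stop; benchmarks: DMSO with and without IMP-1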
VIM-2 inhibitor = VIM-2 metallo-beta-lactamase inhibitors, primary screen, biochemical, epi-absorbance readout, Pseudomonas aeruginosa enzyme; purified VIM-2, nitrocefin hydrolysis, epi-absorbance fluorescence; actives 0.89% (n = 290,000); AID 1527, 2009; inhibition, % at 5.6 µM;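 active = inhibition above the mean of all tested compounds plus 3 SD, cutoff set per screening run, cut at about 7.5% in these data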;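 also: red hydrolysis product quenches plate fluorescence so inhibitors raise well fluorescence; 0% = enzyme with DMSO and 100% = DMSO without enzyme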
Active calls of the source: *.

SMILES	NS3 helicase inh	DNA FID counter	IMP-1 inhibitor	VIM-2 inhibitor
CS(=O)(=O)c1cccc(NC(=O)C2CCCN2S(=O)(=O)c2ccc(F)cc2)c1 (configuration not stated)	3.1	-5.7	-5.0	-1.8
O=C(Nc1nc(=O)c2ccccc2s1)c1ccccc1	2.0	1.1	-2.4	11.0*
O=C(CCCN1C(=O)/C(=C/c2cccs2)SC1=S)Nc1ccc(O)c(C(=O)O)c1	-13.8	3.0	-0.1	9.7*
CCOC(=O)C1(Cc2cccc(Cl)c2)CCCN(C(=O)c2ccco2)C1 (configuration not stated)	-12.2	-52.1	-2.1	-1.5
N#C/C=C1/NC(=O)c2ccccc2S1	0.9	1.4	-0.4	9.1*
CN1CCc2c(OCc3ccc(F)cc3)cccc2C1=O	-0.5	-11.6	22.7*	0.7
CCCCCCC(=O)Nc1nc(C)c(-c2csc(Nc3cc(OC)ccc3OC)n2)s1	2.4	0.2	10.0*	-2.4
O=C(O)C/C(=C\c1ccc2c(c1)OCO2)c1nc2ccccc2s1	17.8	-30.8	-1.6	8.0*
O=C(CSc1n[nH]c(-c2ccccn2)n1)Nc1ccccc1F	9.1	-14.3	-3.6	9.6*
Cc1ccc(CN2C(=O)CSc3ccc(C(=O)NCCN4CCOCC4)cc32)cc1	-24.3	42.8*	0.4	-2.0
COc1cc(SC)ccc1C(=O)OCC(=O)N1CCCC1	3.2	-11.5	-2.3	-0.8
CSc1nc(NCCCO)c2c3c(sc2n1)CN(C)CC3	-3.7	0.7	-0.5	9.4*
C=CCNC(=O)CSc1ncc2c(n1)-c1c(csc1SC)CC2	-6.5	-17.6	-0.5	0.5
COc1ccc(-c2nc(SCC(=O)Nc3cc(C)on3)n[nH]2)cc1	3.4	-3.4	-5.2	-4.3
Cc1c(CC(=O)N[C@@H](C)C(=O)O)c(=O)oc2cc3oc4c(c3cc12)CCCC4	7.8	-31.3	0.1	-1.5
COc1cc(CCNC(=O)c2ccccc2NC(=O)C2=C(C)OCCS2)cc(OC)c1OC	-6.1	-47.0	-1.7	-3.4
CCN(CC)CCn1c2ccccc2c2cnc(N)c(C#N)c21	17.6	49.9*	-1.5	-1.1
O=C1c2cccnc2C(=O)N1Cc1ccc(S(=O)(=O)N2CCN(c3ccc(Cl)cc3)CC2)cc1	2.5	-65.7	2.2	8.5*
Cc1cc(C)c2c(c1)[C@@H]1C=CC[C@@H]1[C@H](c1ccc(S(=O)(=O)N3CCOCC3)cc1)N2	15.6	-6.5	8.1*	-1.2
CC(=O)Nc1ccc(NC(=O)c2ccccc2Nc2ccccc2)cc1	-22.7	-12.5	-1.3	-3.0
COc1ccccc1NC(=S)NCc1ccc2c(c1)cc(C)n2C	-26.8	3.8	-2.6	-1.5
CN1C(=O)N(C)c2ccc(C=O)c3cccc1c23	6.2	3.2	-3.0	5.7
CCSc1ncc(Cl)c(C(=O)Nc2ccc(S(N)(=O)=O)cc2)n1	12.6	-1.5	0.4	8.6*
CC(=O)N1c2ccc(S(=O)(=O)N(C)CC(=O)Nc3ccccc3C)cc2CC1C (configuration not stated)	0.0	-31.6	4.8*	-4.1
COc1cccc(C2c3c(oc4ccc(F)cc4c3=O)C(=O)N2CCN2CCOCC2)c1OC (configuration not stated)	-3.2	-5.5	0.0	8.1*
SMILES	NS3 helicase inh	DNA FID counter	IMP-1 inhibitor	VIM-2 inhibitor
CCN1CCCC1CN(Cc1cc2ccc(C)cc2[nH]c1=O)C(=S)Nc1ccc(F)cc1 (configuration not stated)	-32.5	20.7	-0.2	10.3*
CC(C)c1nnc(NC(=O)C2CCCN2C(=O)Nc2ccccc2[N+](=O)[O-])s1 (configuration not stated)	2.4	-12.5	-1.1	0.1
Cn1cnnc1SCC(=O)N/N=C/c1ccc(OCC(N)=O)cc1	-1.5	-4.0	-1.1	-2.0
CCCn1ncc(CN2CCC(C(=O)Nc3cccc(-c4cccc(F)c4)c3)CC2)c1C	-79.5	44.3*	2.2	4.5
CCNS(=O)(=O)c1cc(OC)ccc1OC	-0.3	37.9*	-4.1	-1.6
COc1ccc(Sc2nc(-c3ccccn3)ncc2OC)cc1	-3.3	-18.9	-5.8	7.9*
Cc1cccc(C(C)C)c1NC(=O)C1CN(S(=O)(=O)c2ccccc2)CCN1S(=O)(=O)c1ccccc1 (configuration not stated)	-1.6	-14.0	-1.9	0.1
Cc1ccccc1CC(=O)N1CC(C)OC(C)C1 (configuration not stated)	-13.1	-5.4	-2.2	-0.7
CCSc1nc(NCCN(C)C)c2c3c(sc2n1)COC(C)(CC)C3 (configuration not stated)	-25.8	13.6	-2.9	8.5*
Cc1cc(C)n2nc(C(=O)OCC(=O)c3c[nH]c4ccccc34)nc2n1	10.3	-1.0	-3.3	-0.6
CC(C)(C)c1cc(CNC2CS(=O)(=O)C[C@@H]2O)cc(C(C)(C)C)c1O (some centres not stated)	-9.8	-3.5	7.3*	-0.5
CN(CCc1ccccc1)C(=O)c1cc(COc2ccc(F)cc2Cl)on1	-9.6	-38.3	-0.7	-1.6
O=C(N/N=C/c1cc(Br)c(O)c(Br)c1)c1cc2c(ccc3ccccc32)o1	13.1	-36.9	-1.9	-0.7
O=C(OCCN1CCOCC1)c1ccc(Cl)cc1Cl	5.1	-1.5	-3.2	-2.0
NC(=S)N/N=C1\c2ccccc2-c2c(C(=O)O)cccc21	-14.6	-5.4	-2.0	0.7
COc1ccc(Br)c2oc(SC)cc(=O)c12	2.3	-7.9	-5.9	9.2*
Cc1ccc(Nc2cc(C)nn2-c2nc(C)cc(C)n2)cc1	4.7	-21.9	-7.3	7.8*
N#Cc1sc2nc3c(cc2c1N)CCCC3	-6.6	3.7	16.6*	-1.0
CCOc1ccccc1C(=O)N/N=C/c1coc2ccc(C)cc2c1=O	3.8	-25.2	10.2*	-2.5
Cc1ccc2occ(/C=N/NC(=O)c3ccccc3Br)c(=O)c2c1	24.7	-19.7	5.2*	-6.2
Cc1cc(=O)oc2cc(OCC(=O)OCC(=O)NC3CC3)ccc12	14.3	-0.2	-1.7	0.7
CN1C(=O)N(C)c2ccc(Br)c3cccc1c23	16.6	-24.0	0.9	11.5*
COc1ccc(-c2nn(C)c(=O)c3ccccc23)cc1CNC(=O)c1ccco1	-8.1	-24.4	-0.3	8.9*
CCc1nn(CC(=O)NCCN2CCOCC2)c(=O)c2cc3c(OC)cccc3n12	-4.5	0.3	-0.6	8.8*
CCn1c(SCC(=O)N2CCCC2)nc2c1c(=O)n(C)c(=O)n2C	7.8	-13.0	-4.3	-2.2
CC(=O)Nc1nc(=O)c2ccccc2s1	9.2	5.9	-1.9	6.2
CN1CCN(C(c2ccc(C(F)(F)F)cc2)c2cc(Cl)c3cccnc3c2O)CC1 (configuration not stated)	-40.0	-1.6	-2.0	-4.5
Cc1ccc(C=Nc2cccnc2N)cc1	10.6	-14.3	4.8*	0.8
COCCCn1c(=O)/c(=C\c2ccccc2OC(F)F)s/c1=C(/C#N)C(=O)NC(C)C	-16.0	4.2	1.0	-1.5

Assay outcomes from PubChem.
